Measured values: ChEMBL document CHEMBL4765448, “Multiple biological active 4-aminopyrazoles containing trifluoromethyl and their 4-nitroso-precursors: Synthesis and evaluation” (Eur J Med Chem, 2020)
In brackets after ≈: the same amount, converted by molar mass. Activity calls are given as the source filed them. The calls are words filed in the database; no cut-off is given here.

Key:
[1] = Acute toxicity in mouse at 150 mg/kg, ip administered as single dose; type: organism-based; conditions: in vivo
Outline: (§1)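 Mice, single intraperitoneal dose, following OECD Guideline for testing of chemicals; three mice per dose level; doses tested 10–300 mg/kg. Read-out is the number of survivors out of 3, used to estimate the expected LD50 range.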

[2] = test system: Microsporum canis; assay: Antifungal activity against Microsporum canis; type: functional
[3] = test system: Pseudomonas aeruginosa; assay: Antibacterial activity against Pseudomonas aeruginosa; type: functional
[4] = test system: Neisseria gonorrhoeae; assay: Antibacterial activity against Neisseria gonorrhoeae; type: functional
[5] = test system: HeLa; assay: Cytotoxicity against human HeLa cells; type: functional, cell-based; conditions: for IC50: Homo sapiens, HeLa, read-out: IC50
[6] = test system: Trichophyton rubrum; assay: Antifungal activity against Trichophyton rubrum; type: functional
[7] = test system: Streptococcus pyogenes; assay: Antibacterial activity against Streptococcus pyogenes; type: functional
[8] = test system: Trichophyton interdigitale; assay: Antifungal activity against Trichophyton mentagrophytes var. interdigitale; type: functional
[9] = test system: Proteus vulgaris; assay: Antibacterial activity against Proteus vulgaris; type: functional
[10] = test system: Shigella flexneri; assay: Antibacterial activity against Shigella flexneri; type: functional
[11] = test system: Citrobacter braakii; assay: Antibacterial activity against Citrobacter braakii; type: functional
[12] = test system: Candida albicans; assay: Antifungal activity against Candida albicans; type: functional
[13] = test system: Epidermophyton floccosum; assay: Antifungal activity against Epidermophyton floccosum; type: functional
[14] = test system: NHDF; assay: Cytotoxicity against HDF cells; type: cell-based, Homo sapiens
[15] = test system: Escherichia coli; assay: Antibacterial activity against Escherichia coli; type: functional
[16] = test system: Staphylococcus aureus; assay: Antibacterial activity against Staphylococcus aureus; type: functional
[17] = test system: Klebsiella pneumoniae; assay: Antibacterial activity against Klebsiella pneumoniae; type: functional
[18] = test system: Staphylococcus aureus; assay: Antibacterial activity against methicillin resistant Staphylococcus aureus; type: functional
[19] = test system: Nannizzia gypsea; assay: Antifungal activity against Trichophyton gypseum; type: functional
[20] = test system: Serratia marcescens; assay: Antibacterial activity against Serratia marcescens; type: functional
[21] = test system: Mycobacterium tuberculosis; assay: Antitubercular activity against Mycobacterium tuberculosis H37Rv; type: functional
Outline: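 Mycobacterium tuberculosis strain H37Rv; minimum inhibitory concentration (MIC) taken as the lowest level needed to inhibit bacterial growth; isoniazid and pyrazinamide served as reference drugs.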

[22] = Selectivity index, ratio of IC50 for HDF cells to IC50 for human HeLa cells; type: toxicity; conditions: HDF cells versus HeLa cells, read-out: Ratio IC50
[23] = test system: Trichophyton tonsurans; assay: Antifungal activity against Trichophyton tonsurans; type: functional
[24] = Antioxidant activity assessed as trolox equivalent of ABTS radical scavenging activity measured after 1 hr by UV-vis spectrophotometric method; type: functional
Outline: (§2)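 ABTS cation-radical decolorization was read spectrophotometrically as the fall in absorbance after 1 h. Trolox was the reference. TEAC was taken as the ratio of concentration-response slopes, test/Trolox, and IC50 was also derived. Data are mean ± SEM, n = 3.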

[25] = test system: Rattus norvegicus; assay: Antiinflammatory activity in rat model of carrageenan-induced paw edema assessed as inhibition of hind paw swelling at 15 mg/kg, ip measured after 5 hrs; type: functional, organism-based
[26] = test system: Erythrocyte; assay: Antioxidant activity in human erythrocytes assessed as protection against AAPH-induced hemolysis at 400 uM preincubated for 20 mins followed by AAPH addition and measured after 2 hrs by spectrophotometric method relative to control; type: functional; conditions: time 140 min, 2.333 h
Outline: (§3)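 Erythrocyte hemolysis assay with AAPH as the free-radical initiator, testing 50 and 400 µM. Results are expressed as relative protection of membranes against oxidative damage, each the mean of two independent experiments.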

[27] = Antioxidant activity assessed as ABTS radical scavenging activity measured after 1 hr by UV-vis spectrophotometric method; type: functional; outline: as §2
[28] = test system: Erythrocyte; assay: Antioxidant activity in human erythrocytes assessed as protection against AAPH-induced hemolysis at 50 uM preincubated for 20 mins followed by AAPH addition and measured after 2 hrs by spectrophotometric method relative to control; type: functional; conditions: time 140 min, 2.333 h; outline: as §3
[29] = test system: Rattus norvegicus; assay: Analgesic activity in rat assessed as prolongation of latency period at 15 mg/kg, ip measured after 2 hrs by hot-plate test relative to control; type: functional
Outline: (§4)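 Hot-plate test in rats. Compounds were given by intraperitoneal injection. Latency was read at 1 h and, for some compounds, also at 2 h after dosing. Results are expressed as % prolongation of the latent period versus vehicle-treated control. Significance was given as p-values.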

[30] = test system: Rattus norvegicus; assay: Analgesic activity in rat assessed as prolongation of latency period at 15 mg/kg, ip measured after 1 hr by hot-plate test relative to control; type: functional; outline: as §4
[31] = test system: Trichophyton violaceum; assay: Antifungal activity against Trichophyton violaceum; type: functional
[32] = Antioxidant activity assessed as AAPH scavenging activity by measuring residual fluorescence at 10 uM measured at 1 min interval for 30 mins by ORAC fluorescein assay relative to control; type: functional
Outline: (§5)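 ORAC-FL assay with fluorescein as the probe and AAPH as the peroxyl radical generator. The loss of fluorescence over time was followed, and the result is given as % fluorescence restored at 10 and 50 µM. Each value is the mean of two independent experiments.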

[33] = test system: Rattus norvegicus; assay: Antiinflammatory activity in rat model of carrageenan-induced paw edema assessed as inhibition of hind paw swelling at 15 mg/kg, ip measured after 1 hr relative to control; type: functional
[34] = test system: Rattus norvegicus; assay: Antiinflammatory activity in rat model of carrageenan-induced paw edema assessed as inhibition of hind paw swelling at 15 mg/kg, ip measured after 3 hrs relative to control; type: functional
[35] = Antioxidant activity assessed as AAPH scavenging activity by measuring residual fluorescence at 50 uM measured at 1 min interval for 30 mins by ORAC fluorescein assay relative to control; type: functional; outline: as §5
[36] = Acute toxicity in mouse at 300 mg/kg, ip administered as single dose; type: organism-based; conditions: in vivo; outline: as §1
[37] = Drug metabolism assessed as nitric oxide release in absence of rat plasma by Griess reagent based assay; type: cell-free
[38] = Acute toxicity in mouse at 10 mg/kg, ip administered as single dose; type: organism-based; conditions: in vivo; outline: as §1
[39] = Acute toxicity in mouse at 75 mg/kg, ip administered as single dose; type: organism-based; conditions: in vivo; outline: as §1

| Structure (SMILES) | MIC [2] [µg/mL] | MIC [3] [µg/mL] | MIC [4] [µg/mL] | MIC [6] [µg/mL] | MIC [7] [µg/mL] | MIC [8] [µg/mL] | MIC [9] [µg/mL] | MIC [10] [µg/mL] | MIC [11] [µg/mL] | MIC [12] [µg/mL] | MIC [13] [µg/mL] | MIC [15] [µg/mL] | MIC [16] [µg/mL] | MIC [17] [µg/mL] | MIC [18] [µg/mL] | MIC [19] [µg/mL] | MIC [20] [µg/mL] | MIC [21] [µg/mL] | MIC [23] [µg/mL] | Activity [24] | other results |
| --- | --- | --- | --- | --- | --- | --- | --- | --- | --- | --- | --- | --- | --- | --- | --- | --- | --- | --- | --- | --- | --- |
| Cc1[nH]nc(C(F)(F)F)c1N=O | 25 (≈ 140 µM) | 500 (≈ 2790 µM) | 15.6 (≈ 87.1 µM) | 25 (≈ 140 µM) | 7.8 (≈ 43.6 µM) | 50 (≈ 279 µM) | 31.2 (≈ 174 µM) | 250 (≈ 1400 µM) | 250 (≈ 1400 µM) | 50 (≈ 279 µM) | 50 (≈ 279 µM) | 250 (≈ 1400 µM) | 31.2 (≈ 174 µM) | 500 (≈ 2790 µM) | 62.5 (≈ 349 µM) | 50 (≈ 279 µM) | 250 (≈ 1400 µM) | 1.62 (≈ 9.05 µM) | 50 (≈ 279 µM) | inactive | Activity [1]: Toxic; Activity [5]: Dose-dependent effect; IC50 [5]: 61.6 µM; IC50 ([14]; nhdf): Not Active; selectivity ratio [22]: > 1.62; Activity [25]: Active |
| Nc1c(C(F)(F)F)n[nH]c1-c1ccccc1 | – | – | – | – | – | – | – | – | – | – | – | – | – | – | – | – | – | – | – | – | fold change (FC) [26]: 0.02; Activity [1]: Non-Toxic; IC50 [27]: 14.1 µM; fold change (FC) [28]: 1.1; Activity [29]: 66.7%; Activity [30]: 56.7% |
| O=Nc1c(C(F)(F)F)n[nH]c1-c1ccccc1 | > 200 | 125 (≈ 518 µM) | 62.5 (≈ 259 µM) | > 200 | 7.8 (≈ 32.3 µM) | > 200 | 31.2 (≈ 129 µM) | 31.2 (≈ 129 µM) | 62.5 (≈ 259 µM) | 100 (≈ 415 µM) | > 200 | 62.5 (≈ 259 µM) | 31.2 (≈ 129 µM) | 62.5 (≈ 259 µM) | 62.5 (≈ 259 µM) | > 200 | 62.5 (≈ 259 µM) | 0.36 (≈ 1.49 µM) | > 200 | inactive | fold change (FC) [26]: 1.05; fold change (FC) [28]: 0.99; Activity [5]: Dose-dependent effect; IC50 [5]: 1.86 µM; MIC [31]: > 200 µg/mL; Activity [32]: -80.4%; inhibition [33]: inactive; IC50 ([14]; Homo sapiens, NHDF, read-out: IC50): 1.42 µM; inhibition in vivo at 15 mg/kg [34]: 32%; Activity [35]: -119%; Activity [30]: 51.7%; selectivity ratio [22]: 0.76; Activity [25]: Active |
| O=Nc1c(C(F)(F)F)n[nH]c1-c1ccco1 | 12.5 (≈ 54.1 µM) | > 500 | 15.6 (≈ 67.5 µM) | 12.5 (≈ 54.1 µM) | 7.8 (≈ 33.7 µM) | 50 (≈ 216 µM) | 62.5 (≈ 270 µM) | 125 (≈ 541 µM) | 125 (≈ 541 µM) | 25 (≈ 108 µM) | 50 (≈ 216 µM) | 62.5 (≈ 270 µM) | 31.2 (≈ 135 µM) | 125 (≈ 541 µM) | 15.6 (≈ 67.5 µM) | 25 (≈ 108 µM) | 125 (≈ 541 µM) | 6.2 (≈ 26.8 µM) | 50 (≈ 216 µM) | 0.02 equiv | Activity [36]: Toxic; Activity [25]: Active |
| O=[N+]([O-])O[C@H]1CO[C@H]2[C@@H]1OC[C@H]2O[N+](=O)[O-] | – | – | – | – | – | – | – | – | – | – | – | – | – | – | – | – | – | – | – | – | Drug metabolism [37]: Metabolite detected |
| Nc1c(C(F)(F)F)n[nH]c1-c1cccs1 | – | – | – | – | – | – | – | – | – | – | – | – | – | – | – | – | – | – | – | – | fold change (FC) [26]: 0.01; IC50 [27]: 17.6 µM; fold change (FC) [28]: 1.11; Activity [38]: Non-Toxic; Activity [39]: Toxic |
